From the array DNA melting data of Ke et al. (doi:10.1101/2024.01.08.574731)

Legend:
[1] = folding enthalpy; higher = less favourable; fluorescence melt of hairpins on a sequencing array, two-state fit; settings: sodium 0.088 M
Outline: (§1)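 Bootstrapped two-state fits yielded melting temperature and folding enthalpy for library hairpins. Cy3 fluorescence, with annealed Cy3 and quencher oligos, was imaged on a sequenced MiSeq flow cell in 50 mM Na-HEPES pH 8.0, 25 mM NaCl in 2.5 °C steps up to 60 °C, and normalised to pre-quench Cy3 and to control constructs. Four replicates were combined by inverse variance, and fitted temperatures were raised by 9.35 °C to match UV melts.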

[2] = melting temperature; fluorescence melt of hairpins on a sequencing array, two-state fit, raised by 9.35 °C to match UV melts; settings: sodium 0.088 M
Outline: as §1

Row | Sequence | folding enthalpy [1] | Tm [2]
1 | GATCGGTTGACCGATC ((((((....)))))) | -33.9 kcal/mol | 60.3 °C
2 | GGAGTTCGAAAGAAATCC (((.(((....))).))) | -33.8 kcal/mol | 49.2 °C
3 | GCGATCCATCGC ((((....)))) | -27.3 kcal/mol | 57.2 °C
4 | GATCTTGTCCAAGATC ((((((....)))))) | -34.2 kcal/mol | 50.1 °C
5 | GCGACTCCTCGC ((((....)))) | -23.9 kcal/mol | 48.6 °C
6 | GACCCACGAAAGTGTGTC (((.(((....))).))) | -27.4 kcal/mol | 48.9 °C
7 | GAACACGAAAGTGGCTTC ((((((....)))..))) | -23 kcal/mol | 45.4 °C
8 | CGACCCGGAAACGGTTCG (((.(((....))).))) | -39.8 kcal/mol | 48.6 °C
9 | GACAGCCGAAAGGCAGTC (((.(((....))).))) | -22.5 kcal/mol | 60.1 °C
10 | GATCGATTCCTCGATC ((((((....)))))) | -41.2 kcal/mol | 52.3 °C
11 | GTTGACGGAAACGTCAAC (((((((....))))))) | -33.6 kcal/mol | 66.9 °C
12 | GTCTGGCGAAAGCCCGAC (((.(((....))).))) | -25.7 kcal/mol | 52.2 °C
13 | GTCAATCGAAAGATAGAC (((.(((....))).))) | -28.2 kcal/mol | 43.5 °C
14 | GCAGGGGGAAACTCCTGC (((((.(....).))))) | -43.4 kcal/mol | 57.6 °C
15 | GCAGCGCGAAAGCACAGC ((.(.((....)).).)) | -19.9 kcal/mol | 43.8 °C
16 | GATCTTCCAGAAGATC ((((((....)))))) | -33.7 kcal/mol | 46 °C
17 | GCGTTGGGAAACCAGTGC ((..(((....)))..)) | -24.1 kcal/mol | 36.5 °C
18 | GTGATGCCGAAAGGCCAC (((..(((....)))))) | -13.5 kcal/mol | 41.6 °C
19 | GTGCTACCGAAAGGTCAC (((..(((....)))))) | -15.5 kcal/mol | 37 °C
20 | GACTACCGAAAGGTCGTC (((.(((....))).))) | -39.4 kcal/mol | 48.6 °C
21 | GGGCATGGAAACATACCC (((.(((....))).))) | -31.8 kcal/mol | 44.1 °C
22 | GTTACCGAAAGGTACAAC ((((((....)))..))) | -10.9 kcal/mol | 31.2 °C
23 | GCGAGAGGAAACTCTCAC (.(((((....))))).) | -17.9 kcal/mol | 39 °C
24 | GTCTACCGAAAGGTTGAC (((.(((....))).))) | -40.5 kcal/mol | 52.6 °C

Row | Sequence | folding enthalpy [1] | Tm [2]
25 | GTCTACCGAAAGGTCGAC (((.(((....))).))) | -33.9 kcal/mol | 48.7 °C
26 | GCGCTGCGAAAGCACCGC (((.(((....))).))) | -46.8 kcal/mol | 53.9 °C
27 | GTGCCCGAAAGGGTACAC ((((((....)))..))) | -13.9 kcal/mol | 61.6 °C
28 | GCGGAGACCCGC ((((....)))) | -20.5 kcal/mol | 52.8 °C
29 | GCGCAACGAAAGTTCGC (((.(((....)))))) | -32 kcal/mol | 54.9 °C
30 | GGTGACGGAAACGTCATC (.(((((....))))).) | -38.2 kcal/mol | 54.1 °C
31 | GGTGTCGAAAGACAAACC ((((((....)))..))) | -16.6 kcal/mol | 44.4 °C
32 | GCCCCCGAAAGGGAGGGC ((((((....)))..))) | -30 kcal/mol | 59.8 °C
33 | GTGTAAGGAAACTTGCAC (((.(((....))).))) | -31 kcal/mol | 45.1 °C
34 | GGACTCCCGAAAGGGTCC (((..(((....)))))) | -16.8 kcal/mol | 45.3 °C
35 | CGACCGGAAACGGTTTCG ((((((....)))..))) | -10.3 kcal/mol | 33.5 °C
36 | GCGGCAGGAAACCGCCAC (.(((.(....).))).) | -12.7 kcal/mol | 47.5 °C
37 | GATCTTCGTAAGATC ((((((...)))))) | -30.9 kcal/mol | 45.2 °C
38 | GCAGGGCGAAAGCCCCGC ((.((((....)))).)) | -14.5 kcal/mol | 62.8 °C
39 | GCTCGCCCGAAAGGGAGC (((..(((....)))))) | -16.8 kcal/mol | 48.4 °C
40 | GCTGCCGGAAACAGCAGC (((((.(....).))))) | -34.1 kcal/mol | 53.8 °C
41 | GTGCCCGAAAGGGCCAC ((((((....))).))) | -7.47 kcal/mol | 57.2 °C
42 | GCGCATGGAAACACACGC (((..((....))..))) | -19.4 kcal/mol | 29.6 °C
43 | GTTGGCCGAAAGGCTAAC (((.(((....))).))) | -28.6 kcal/mol | 58.3 °C
44 | GGTTGCGGAAACGTAACC ((((.((....)).)))) | -47.9 kcal/mol | 54 °C
45 | GAAAACGGAAACGCTTTC ((((.((....)).)))) | -32.4 kcal/mol | 34.8 °C
46 | GGCCAGCGAAAGCTTGCC (((.(((....))).))) | -50.7 kcal/mol | 55.5 °C
47 | GTGAGAGGAAACTCTCAC (((((((....))))))) | -41.8 kcal/mol | 61.7 °C
48 | GATGGAGAAATCCATC ((((((....)))))) | -30 kcal/mol | 51 °C

Row | Sequence | folding enthalpy [1] | Tm [2]
49 | GCTTGGACGAAAGTCAGC (((..(((....)))))) | -16.7 kcal/mol | 42.1 °C
50 | GGACACGAAAGTGAGTCC ((((((....)))..))) | -21 kcal/mol | 44.8 °C
51 | GCACGGGGAAACCCACGC ((..(((....)))..)) | -23.9 kcal/mol | 41.5 °C
52 | GCAAACGAAAGTTGGTGC ((((((....)))..))) | -22.5 kcal/mol | 36.7 °C
53 | GCCGAGGGAAACCCCGGC ((((.((....)).)))) | -40.2 kcal/mol | 59.9 °C
54 | GATCCGCTGACGGATC ((((((....)))))) | -38 kcal/mol | 60.7 °C
55 | GGAAACGAAAGTTCTCC ((((((....))).))) | -16.8 kcal/mol | 35.8 °C
56 | GAAGAGGGAAACCTCTTC (((((((....))))))) | -33.5 kcal/mol | 55.3 °C
57 | GCGTTCCACGC ((((...)))) | -25.3 kcal/mol | 59.7 °C
58 | GTGTGCGAAAGCAATCAC ((((((....)))..))) | -16.1 kcal/mol | 39.9 °C
59 | GATCGTACGCACGATC ((((((....)))))) | -37.4 kcal/mol | 55.1 °C
60 | GCTGCCGAAAGGCTCAGC ((((((....)))..))) | -15 kcal/mol | 44.4 °C
61 | GATCGCAGAGGCGATC ((((((....)))))) | -35.8 kcal/mol | 66.8 °C
62 | GCCCTCGAAAGAGTTGGC ((((((....)))..))) | -23.2 kcal/mol | 44 °C
63 | GTTGAGGGAAACCTCAAC (((((((....))))))) | -42.2 kcal/mol | 59.8 °C
64 | GCCTAGGCGAAAGCCGGC (((..(((....)))))) | -13.3 kcal/mol | 65.8 °C
65 | GATCCCTTGTGGGATC ((((((....)))))) | -31 kcal/mol | 62.4 °C
66 | GCGAAACTTCGC ((((....)))) | -19.9 kcal/mol | 51.1 °C
67 | GCGCAGGGAAACCTGCAC (.(((((....))))).) | -12.7 kcal/mol | 47.6 °C
68 | GCAAAACGAAAGTTGTGC (((.(((....))).))) | -34.2 kcal/mol | 49.1 °C
69 | GTACGTGCGAAAGCATAC (((..(((....)))))) | -10.3 kcal/mol | 26.4 °C
70 | GCAGGGCGAAAGCATTGC (((..((....))..))) | -19.6 kcal/mol | 53 °C
71 | GATCACTAGTGTGATC ((((((....)))))) | -37.6 kcal/mol | 55.1 °C
72 | GCGATAACTCGC ((((....)))) | -21.1 kcal/mol | 45.9 °C

Row | Sequence | folding enthalpy [1] | Tm [2]
73 | GACCGAACGAAAGTTGTC (((..(((....)))))) | -17 kcal/mol | 29.5 °C
74 | GATCACAAGGTGATC ((((((...)))))) | -38.4 kcal/mol | 58.4 °C
75 | GCGTAATGACGC ((((....)))) | -23.2 kcal/mol | 51.5 °C
76 | CGAGGGAAACCTCG (((((....))))) | -25.4 kcal/mol | 53.7 °C
77 | GAGGGTGCGAAAGCACTC (((..(((....)))))) | -8.61 kcal/mol | 41.1 °C
78 | GCGGACGCCCGC ((((....)))) | -20.1 kcal/mol | 56.1 °C
79 | GGCCTCGAAAGAGATGCC ((((((....)))..))) | -24.1 kcal/mol | 46.8 °C
80 | GATCACGACGTGATC ((((((...)))))) | -30.6 kcal/mol | 64.6 °C
81 | GATCTATGGATAGATC ((((((....)))))) | -29.5 kcal/mol | 43 °C
82 | GCCTTCGAAAGAAATGGC ((((((....)))..))) | -24.6 kcal/mol | 38.5 °C
83 | GATCCTCTTTAGGATC ((((((....)))))) | -46.6 kcal/mol | 52 °C
84 | GCTTCGCGAAAGCAGAGC (((..((....))..))) | -18.2 kcal/mol | 48.3 °C
85 | GATTCCGAAAGGACAATC ((((((....)))..))) | -13.8 kcal/mol | 25.6 °C
86 | GATCAAAGGTTGATC ((((((...)))))) | -27.2 kcal/mol | 40 °C
87 | GTACCTCGAAAGAGCTAC (((.(((....))).))) | -11.1 kcal/mol | 30.2 °C
88 | GATTAGGGAAACCTAATC (((((((....))))))) | -45.1 kcal/mol | 50.3 °C
89 | GAAAAGCGAAAGCTGTTC (((.(((....))).))) | -18 kcal/mol | 44.9 °C
90 | GTGGATCCGAAAGGACAC (((..(((....)))))) | -23.3 kcal/mol | 39.4 °C
91 | GTTAAGCGAAAGCTAAC (((.(((....)))))) | -18.5 kcal/mol | 44.4 °C
92 | GAAGACGGAAACATCTTC (((((.(....).))))) | -20 kcal/mol | 29.8 °C
93 | GGAGCTCGAAAGAGTTCC (((.(((....))).))) | -42.9 kcal/mol | 57.4 °C
